Test results from ChEMBL document CHEMBL1821673, “Development of β-amino alcohol derivatives that inhibit Toll-like receptor 4 mediated inflammatory response as potential antiseptics” (J Med Chem, 2011).
pIC50: −log10 of the molar value. Calls of active or inactive are those of the source. The calls are words filed in the database; no cut-off is given here.

Tests used:
[1] = target: Serine/threonine-protein kinase PAK 1 (Homo sapiens) (UniProt Q13153); experiment: Inhibition of PAK1 at 28 uM by luciferase fragment complementation assay
Chain of Serine/threonine-protein kinase PAK 1 (Homo sapiens) (Q13153 whole entry, the tested form may be a part): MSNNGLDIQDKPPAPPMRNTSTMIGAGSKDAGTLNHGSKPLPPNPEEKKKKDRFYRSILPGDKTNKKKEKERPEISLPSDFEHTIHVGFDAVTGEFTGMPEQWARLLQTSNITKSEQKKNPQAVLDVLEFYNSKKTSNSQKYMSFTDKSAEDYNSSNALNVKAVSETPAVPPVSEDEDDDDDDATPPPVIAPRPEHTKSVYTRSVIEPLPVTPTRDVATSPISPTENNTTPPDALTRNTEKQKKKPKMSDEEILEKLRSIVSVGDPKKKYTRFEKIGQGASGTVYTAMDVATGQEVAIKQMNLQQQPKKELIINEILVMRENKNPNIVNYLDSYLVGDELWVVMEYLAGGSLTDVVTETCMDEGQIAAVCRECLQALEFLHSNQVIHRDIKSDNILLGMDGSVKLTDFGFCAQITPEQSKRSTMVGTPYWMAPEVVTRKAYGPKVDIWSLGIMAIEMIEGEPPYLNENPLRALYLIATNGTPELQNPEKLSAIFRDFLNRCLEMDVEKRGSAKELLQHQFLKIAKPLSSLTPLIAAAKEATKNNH

Toll-like receptor 4 [2] = target: T1, Toll-like receptor 4 (Homo sapiens, UniProt O00206); experiment: Inhibition of LPS-induced TLR4 activation in human whole blood assessed as inhibition of TNFalpha release at 500 uM preincubated for 5 to 10 mins
T1 sequence (O00206 whole entry): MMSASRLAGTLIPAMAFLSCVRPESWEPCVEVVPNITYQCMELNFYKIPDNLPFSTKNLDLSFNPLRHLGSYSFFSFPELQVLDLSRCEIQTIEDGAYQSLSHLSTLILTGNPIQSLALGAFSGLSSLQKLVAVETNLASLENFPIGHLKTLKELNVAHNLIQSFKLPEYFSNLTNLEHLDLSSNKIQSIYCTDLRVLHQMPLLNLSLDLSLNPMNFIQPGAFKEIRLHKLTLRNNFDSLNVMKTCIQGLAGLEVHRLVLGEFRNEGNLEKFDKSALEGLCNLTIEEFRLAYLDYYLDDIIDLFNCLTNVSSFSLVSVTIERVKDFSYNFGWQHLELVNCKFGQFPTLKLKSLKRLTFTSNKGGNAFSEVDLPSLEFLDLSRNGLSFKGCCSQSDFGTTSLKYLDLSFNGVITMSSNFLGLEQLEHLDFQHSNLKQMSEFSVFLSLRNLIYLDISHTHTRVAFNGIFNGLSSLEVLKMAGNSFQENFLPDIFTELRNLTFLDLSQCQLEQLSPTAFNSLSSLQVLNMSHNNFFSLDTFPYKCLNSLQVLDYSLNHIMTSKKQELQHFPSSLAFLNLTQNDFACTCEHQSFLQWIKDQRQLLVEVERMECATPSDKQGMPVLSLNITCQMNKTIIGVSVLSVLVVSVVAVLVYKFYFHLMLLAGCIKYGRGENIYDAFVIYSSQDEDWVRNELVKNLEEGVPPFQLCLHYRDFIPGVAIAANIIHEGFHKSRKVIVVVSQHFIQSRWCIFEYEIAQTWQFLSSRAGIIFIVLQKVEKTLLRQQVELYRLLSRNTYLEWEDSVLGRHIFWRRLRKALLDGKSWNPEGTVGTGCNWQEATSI
Summary of the method: (§1)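 Fresh human blood anticoagulated with lepirudin, preincubated with compound 5–10 min at 37 °C, then stimulated with 100 ng/mL ultrapure E. coli 0111:B4 LPS, rotating 2 h at 37 °C. Stopped with EDTA 10 mM final; plasma TNF-α, IL-8 and IL-6 measured by singleplex Bio-plex, expressed as % of LPS without inhibitor. n = 3 or 9, paired two-sided t-test.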

[3] = target: Serine/threonine-protein kinase PLK4 (Homo sapiens) (UniProt O00444); experiment: Inhibition of PLK4 at 28 uM by luciferase fragment complementation assay
Chain of Serine/threonine-protein kinase PLK4 (Homo sapiens) (O00444 whole entry, the tested form may be a part): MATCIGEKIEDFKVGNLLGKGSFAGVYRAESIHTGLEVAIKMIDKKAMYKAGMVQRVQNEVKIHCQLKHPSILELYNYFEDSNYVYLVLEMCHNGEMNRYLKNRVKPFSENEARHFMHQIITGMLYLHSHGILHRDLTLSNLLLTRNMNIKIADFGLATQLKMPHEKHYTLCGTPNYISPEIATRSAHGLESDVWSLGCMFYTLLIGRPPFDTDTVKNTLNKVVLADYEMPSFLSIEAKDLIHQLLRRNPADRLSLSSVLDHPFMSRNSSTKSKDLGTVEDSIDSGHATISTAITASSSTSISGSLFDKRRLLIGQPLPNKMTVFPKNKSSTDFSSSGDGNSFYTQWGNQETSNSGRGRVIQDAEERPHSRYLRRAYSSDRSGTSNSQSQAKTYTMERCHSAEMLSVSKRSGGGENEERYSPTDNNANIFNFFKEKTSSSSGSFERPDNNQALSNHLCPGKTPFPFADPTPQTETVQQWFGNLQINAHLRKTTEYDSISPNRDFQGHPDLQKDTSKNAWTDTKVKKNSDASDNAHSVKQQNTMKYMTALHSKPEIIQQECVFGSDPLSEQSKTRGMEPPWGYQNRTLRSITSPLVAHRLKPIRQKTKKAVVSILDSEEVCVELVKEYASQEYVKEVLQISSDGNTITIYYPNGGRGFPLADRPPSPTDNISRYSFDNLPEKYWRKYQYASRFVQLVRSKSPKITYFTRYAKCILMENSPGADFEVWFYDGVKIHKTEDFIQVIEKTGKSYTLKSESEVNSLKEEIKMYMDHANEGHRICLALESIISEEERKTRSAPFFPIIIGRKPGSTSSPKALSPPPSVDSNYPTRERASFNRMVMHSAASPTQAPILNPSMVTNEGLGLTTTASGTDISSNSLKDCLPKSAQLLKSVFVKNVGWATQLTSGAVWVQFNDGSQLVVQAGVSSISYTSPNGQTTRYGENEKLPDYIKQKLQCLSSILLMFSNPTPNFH

Liver microsomes = experiment: Intrinsic clearance in human liver microsomes at 1 uM after 60 mins by LC-MS/MS analysis; format: ADME, Microsome; conditions: 1 h
Summary of the method: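 1 µM in <0.25% DMSO, 37 °C, human liver microsomes 0.5 mg/mL protein, started with cofactors. Time points 0, 10, 20, 30 and 60 min; NADPH addition confirmed by fluorimetry. LC-MS/MS peak-area ratio to internal standard; CLint = k/P.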

Toll-like receptor 4 [4] = target: T1, Toll-like receptor 4; experiment: Inhibition of LPS-induced TLR4 activation in human whole blood assessed as reduction in plasma IL-8 level at 250 uM preincubated for 5 to 10 mins; summary of the method: as §1
Toll-like receptor 4 [5] = target: T1, Toll-like receptor 4; experiment: Inhibition of LPS-induced TLR4 activation in human whole blood assessed as inhibition of IL-6 release preincubated for 5 to 10 mins; summary of the method: as §1
MDCK = experiment: Permeability across apical to basolateral side of MDCK cells expressing MDR1 at 5 uM; format: ADME, cell-based, Canis lupus familiaris; conditions: dog
Summary of the method: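 MDR1-MDCK monolayer; transport measured in apical-to-basolateral and basolateral-to-apical directions at 5 µM.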

Toll-like receptor 4 [6] = target: T1, Toll-like receptor 4; experiment: Inhibition of LPS-induced TLR4 activation in human whole blood assessed as inhibition of IL-8 release preincubated for 5 to 10 mins; summary of the method: as §1
Toll-like receptor 4 [7] = target: T1, Toll-like receptor 4; experiment: Inhibition of LPS-induced TLR4 activation in human whole blood assessed as inhibition of IL-8 release at 500 uM preincubated for 5 to 10 mins; summary of the method: as §1
[8] = target: Protein kinase C gamma type (Homo sapiens) (UniProt P05129); experiment: Inhibition of PKCgamma at 28 uM by luciferase fragment complementation assay
[9] = target: Glycogen synthase kinase-3 alpha (Homo sapiens) (UniProt P49840); experiment: Inhibition of GSK3alpha at 28 uM by luciferase fragment complementation assay
Cytochrome P450 2C9 = Cytochrome P450 2C9 (Homo sapiens, UniProt P11712); experiment: Inhibition of CYP2C9 in human liver microsomes using diclofenac as probe; format: ADME, Microsome
Liver = experiment: Intrinsic clearance in rat liver S9 fractions at 1 uM after 60 mins by LC-MS/MS analysis; format: ADME, subcellular, S9 fraction; conditions: s9, 1 h
Summary of the method: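 1 µM in <0.25% DMSO, 37 °C, pooled rat or human S9 at 1 mg/mL, with 1 mM each of NADPH, UDPGA, PAPS and GSH. Sampled at 0, 10, 20, 30 and 60 min; peak-area ratio to internal standard by LC-MS/MS without a standard curve. CLint = k/P.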

[10] = target: RAC-alpha serine/threonine-protein kinase (Homo sapiens) (UniProt P31749); experiment: Inhibition of AKT1 at 28 uM by luciferase fragment complementation assay
Chain of RAC-alpha serine/threonine-protein kinase (Homo sapiens) (P31749 whole entry, the tested form may be a part): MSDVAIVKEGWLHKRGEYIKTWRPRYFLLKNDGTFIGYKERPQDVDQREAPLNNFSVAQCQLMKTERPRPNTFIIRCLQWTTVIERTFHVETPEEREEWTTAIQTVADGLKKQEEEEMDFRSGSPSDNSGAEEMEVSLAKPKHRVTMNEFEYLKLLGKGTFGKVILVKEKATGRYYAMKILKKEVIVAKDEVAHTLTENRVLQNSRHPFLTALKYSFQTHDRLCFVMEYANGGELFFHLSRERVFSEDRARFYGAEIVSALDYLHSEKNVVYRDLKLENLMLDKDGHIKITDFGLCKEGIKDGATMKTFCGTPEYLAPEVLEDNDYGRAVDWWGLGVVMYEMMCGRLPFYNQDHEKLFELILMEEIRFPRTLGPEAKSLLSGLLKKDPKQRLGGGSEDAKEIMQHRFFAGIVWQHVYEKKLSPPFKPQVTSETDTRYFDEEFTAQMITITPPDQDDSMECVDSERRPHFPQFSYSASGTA

Toll-like receptor 4 [11] = target: T1, Toll-like receptor 4; experiment: Inhibition of LPS-induced TLR4 activation in human whole blood assessed as reduction in plasma TNFalpha level at 250 uM preincubated for 5 to 10 mins; summary of the method: as §1
[12] = target: Serine/threonine-protein kinase pim-1 (Homo sapiens) (UniProt P11309); experiment: Inhibition of PIM1 at 28 uM by luciferase fragment complementation assay
Chain of Serine/threonine-protein kinase pim-1 (Homo sapiens) (P11309 whole entry, looked up, the tested form may be a part): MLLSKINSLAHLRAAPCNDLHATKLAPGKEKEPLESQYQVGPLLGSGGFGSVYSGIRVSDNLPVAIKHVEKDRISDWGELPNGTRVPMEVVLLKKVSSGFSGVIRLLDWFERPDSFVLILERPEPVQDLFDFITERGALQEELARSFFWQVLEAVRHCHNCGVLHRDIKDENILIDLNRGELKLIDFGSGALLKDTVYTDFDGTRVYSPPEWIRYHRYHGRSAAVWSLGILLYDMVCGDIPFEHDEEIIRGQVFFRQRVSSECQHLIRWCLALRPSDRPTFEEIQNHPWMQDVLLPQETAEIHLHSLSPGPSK

Toll-like receptor 4 [13] = target: T1, Toll-like receptor 4; experiment: Inhibition of LPS-induced TLR4 activation in human whole blood assessed as inhibition of IL-6 release at 250 uM preincubated for 5 to 10 mins; summary of the method: as §1
[14] = target: Platelet-derived growth factor receptor beta (Homo sapiens) (UniProt P09619); experiment: Inhibition of PDGFRB at 28 uM by luciferase fragment complementation assay
Chain of Platelet-derived growth factor receptor beta (Homo sapiens) (P09619 whole entry, the tested form may be a part): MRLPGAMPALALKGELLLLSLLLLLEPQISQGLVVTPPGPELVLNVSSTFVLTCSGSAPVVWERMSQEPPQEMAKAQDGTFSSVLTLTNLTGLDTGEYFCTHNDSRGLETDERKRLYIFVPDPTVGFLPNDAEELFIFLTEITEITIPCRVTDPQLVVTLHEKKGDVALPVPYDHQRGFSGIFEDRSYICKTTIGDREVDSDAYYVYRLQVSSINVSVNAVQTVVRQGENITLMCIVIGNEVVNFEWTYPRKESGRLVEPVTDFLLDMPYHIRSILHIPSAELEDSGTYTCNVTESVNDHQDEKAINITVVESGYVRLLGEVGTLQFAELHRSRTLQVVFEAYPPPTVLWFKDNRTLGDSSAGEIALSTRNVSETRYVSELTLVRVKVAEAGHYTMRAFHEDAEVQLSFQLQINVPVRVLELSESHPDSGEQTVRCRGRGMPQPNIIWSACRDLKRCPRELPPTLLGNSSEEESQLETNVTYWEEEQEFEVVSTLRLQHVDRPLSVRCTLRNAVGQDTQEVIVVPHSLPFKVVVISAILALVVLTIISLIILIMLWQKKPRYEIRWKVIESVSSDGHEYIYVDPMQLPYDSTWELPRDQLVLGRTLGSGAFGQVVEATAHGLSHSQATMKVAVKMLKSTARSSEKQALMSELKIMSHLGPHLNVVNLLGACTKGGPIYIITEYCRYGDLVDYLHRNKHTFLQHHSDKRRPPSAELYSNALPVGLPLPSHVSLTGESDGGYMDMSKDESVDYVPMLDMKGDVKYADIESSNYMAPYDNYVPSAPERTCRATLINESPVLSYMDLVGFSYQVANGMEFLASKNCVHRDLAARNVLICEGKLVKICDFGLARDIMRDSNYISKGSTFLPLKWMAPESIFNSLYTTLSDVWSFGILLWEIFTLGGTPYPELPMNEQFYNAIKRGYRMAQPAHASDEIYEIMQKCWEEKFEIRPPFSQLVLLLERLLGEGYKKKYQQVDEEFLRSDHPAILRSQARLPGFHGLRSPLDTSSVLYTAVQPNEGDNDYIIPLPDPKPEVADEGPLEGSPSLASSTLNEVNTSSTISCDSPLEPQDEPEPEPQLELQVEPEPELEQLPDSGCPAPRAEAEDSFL

Toll-like receptor 4 [15] = target: T1, Toll-like receptor 4; experiment: Inhibition of LPS-induced TLR4 activation in human whole blood assessed as reduction in plasma IL-6 level at 250 uM preincubated for 5 to 10 mins; summary of the method: as §1
Toll-like receptor 4 [16] = target: T1, Toll-like receptor 4; experiment: Inhibition of LPS-induced TLR4 activation in human whole blood assessed as inhibition of IL-6 release at 500 uM preincubated for 5 to 10 mins; summary of the method: as §1
Toll-like receptor 4 [17] = target: T2, Toll-like receptor 4 (Mus musculus, UniProt Q9QUK6); experiment: Inhibition of LPS-induced TLR4 activation in mouse RAW264.7 cells assessed as reduction in NO production after 18 to 24 hrs; format: cell-based
T2 sequence (Q9QUK6 whole entry): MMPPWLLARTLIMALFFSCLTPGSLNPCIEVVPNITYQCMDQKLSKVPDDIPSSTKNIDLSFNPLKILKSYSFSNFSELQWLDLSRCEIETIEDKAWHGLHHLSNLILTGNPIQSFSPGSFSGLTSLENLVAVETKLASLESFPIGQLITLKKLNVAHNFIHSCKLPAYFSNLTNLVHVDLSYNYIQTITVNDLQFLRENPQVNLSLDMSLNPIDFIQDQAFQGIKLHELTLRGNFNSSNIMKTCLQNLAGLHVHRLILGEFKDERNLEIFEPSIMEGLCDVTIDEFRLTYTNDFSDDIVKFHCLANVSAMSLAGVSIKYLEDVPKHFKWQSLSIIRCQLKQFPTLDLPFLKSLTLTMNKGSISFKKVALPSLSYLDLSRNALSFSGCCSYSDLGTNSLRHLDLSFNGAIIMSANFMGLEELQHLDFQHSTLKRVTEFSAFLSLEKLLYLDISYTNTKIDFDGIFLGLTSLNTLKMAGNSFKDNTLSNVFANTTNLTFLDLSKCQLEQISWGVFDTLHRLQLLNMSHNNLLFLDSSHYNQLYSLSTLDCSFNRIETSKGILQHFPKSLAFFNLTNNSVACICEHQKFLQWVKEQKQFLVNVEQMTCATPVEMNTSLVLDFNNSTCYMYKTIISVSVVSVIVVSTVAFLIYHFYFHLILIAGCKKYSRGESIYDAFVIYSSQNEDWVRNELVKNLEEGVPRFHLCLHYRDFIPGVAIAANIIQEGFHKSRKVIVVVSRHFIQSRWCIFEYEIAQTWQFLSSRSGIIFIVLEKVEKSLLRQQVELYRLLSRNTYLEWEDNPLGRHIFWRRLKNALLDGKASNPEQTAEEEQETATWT
Summary of the method: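 RAW264.7 cells, 100,000 per well, grown 24 h in RPMI with 10% FBS, then switched to unsupplemented RPMI. LPS and compound added together, 18–24 h at 37 °C. Medium nitrite measured with 2,3-diaminonaphthalene (ex 365/em 450 nm) against a nitrite standard curve. Quadruplicate; IC50 by a modified Kou-type method.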

[18] = Octanol/water distribution coefficient, log D of the compound at pH 7.4; format: physicochemical
Summary of the method: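 Octanol/water distribution measured at pH 7.4.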

CCOc1ccc(OCC(O)CN(C)Cc2c(C)nn(Cc3ccccc3Cl)c2C)cc1 (racemic)
inhibition [1]: ≤ 27% | inhibition (Toll-like receptor 4 [2]): Active | inhibition [3]: ≤ 27% | CL (Liver microsomes): > 700 µL/min/mg | inhibition (Toll-like receptor 4 [4]): 65% | pIC50 (Toll-like receptor 4 [5]): 3.50 | inhibition (Toll-like receptor 4 [5]): Dose-dependent effect | permeability (MDCK): permeable | pIC50 (Toll-like receptor 4 [6]): 3.96 | inhibition (Toll-like receptor 4 [6]): Dose-dependent effect | inhibition (Toll-like receptor 4 [7]): Active | inhibition [8]: ≤ 27% | inhibition [9]: ≤ 27% | pIC50 (Cytochrome P450 2C9): 4.37 | CL (Liver): > 350 µL/min/mg | inhibition [10]: ≤ 27% | inhibition (Toll-like receptor 4 [11]): 43% | inhibition [12]: ≤ 27% | inhibition (Toll-like receptor 4 [13]): inactive | inhibition [14]: ≤ 27% | inhibition (Toll-like receptor 4 [15]): 50% | inhibition (Toll-like receptor 4 [16]): Active | pIC50 (Toll-like receptor 4 [17]): 4.56 | logD [18]: 3.36
